Data taken from ChEMBL document CHEMBL4402562, “Discovery of Novel Peptidomimetic Boronate ClpP Inhibitors with Noncanonical Enzyme Mechanism as Potent Virulence Blockers in Vitro and in Vivo” (J Med Chem, 2020).
Active and inactive are the calls of the source. No cut-off for these calls is given here.

Legend:
[1] = test system: Staphylococcus aureus; test: (§1) Antivirulence activity against methicillin-resistant Staphylococcus aureus ATCC 33591 infected in BALB/c mouse model of skin abscess assessed as effect on bacterial recovery levels at 1.5 to 3 mg/kg injected into shaved area of skin once daily for 4 days measured after 12 hrs post last dose; format: functional, organism-based
How it was run: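 Female BALB/c mice, 6-8 weeks, n=5 per group, backs shaved and depilated 1 day before; 50 µL subcutaneous 1.7 × 10⁹ CFU/mL MRSA ATCC 33591. From 6 h post-infection, 40 µL vehicle, vancomycin 3 mg/kg, or compound 1.5 or 3 mg/kg injected at infection site once daily for 4 days; weight recorded daily. Skin homogenised in saline 12 h after last dose, plated on LB agar 37 °C ≥16 h; log10 CFU/abscess; t-test.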

[2] = test system: Staphylococcus aureus; test: Inhibition of Staphylococcus aureus NCTC8325 with delta clpP assessed as reduction in bacteria-induced hemolysis of sheep erythrocytes by measuring hemoglobin release at 0.5 to 64 uM; format: functional, organism-based
How it was run: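 S. aureus NCTC8325 ΔclpP grown in MHB from OD600 0.05 to ~0.6 at 37 °C, then 8 h with serially diluted inhibitor or DMSO. Culture supernatant mixed 1:1 with 5% sheep erythrocytes, centrifuged 1,500 rpm for 15 min, hemoglobin at 545 nm. Thrice, triplicate tubes.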

[3] = Inhibition of Pseudomonas aeruginosa ClpP1 expressed in Escherichia coli […] pre-incubated for 10 mins before Suc-LY- AMC addition and measured after 1 hr by fluorescence based assay relative to control
How it was run: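 PaClpP1 (0.5 μM monomer) in 25 mM Tris-Cl pH 7.5, 150 mM NaCl. Preincubated 10 min at RT with inhibitor, two-fold dilutions over 8 steps from 50 μM. Then 50 μM Suc-LY-AMC, 380/440 nm for 1 h at 37 °C, slopes normalized to DMSO. Thrice, triplicate wells.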

[4] = biological target: T1, ATP-dependent Clp protease proteolytic subunit (Staphylococcus aureus (strain NCTC 8325)) (UniProt Q2G036); test: Potency index, ratio of IC50 for BTZ to IC50 for test compound for inhibition of ClpP in methicillin-resistant Staphylococcus aureus ATCC 33591 assessed as reduction in bacteria-induced hemolysis of sheep erythrocytes by measuring hemoglobin release incubated for 15 mins
T1 sequence (whole entry): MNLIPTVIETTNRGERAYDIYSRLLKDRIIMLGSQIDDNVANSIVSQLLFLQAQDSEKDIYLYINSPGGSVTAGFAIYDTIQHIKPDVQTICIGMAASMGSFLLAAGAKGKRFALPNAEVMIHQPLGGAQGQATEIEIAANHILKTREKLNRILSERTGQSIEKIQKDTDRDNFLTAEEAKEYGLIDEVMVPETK

[5] = test system: Staphylococcus aureus; test: Inhibition of virulence-related genes expression in methicillin-resistant Staphylococcus aureus ATCC 33591 assessed as reduction in aur expression at 4 to 16 uM by qPCR analysis relative to control; format: functional, organism-based
How it was run: (§2)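 Total RNA from 2×10⁸ CFU treated MRSA by liquid-nitrogen freeze-thaw and TRIzol; qPCR relative to gyrB endogenous control; three experiments, triplicate wells.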

[6] = test system: Staphylococcus aureus; test: Inhibition of virulence-related genes expression in methicillin-resistant Staphylococcus aureus ATCC 33591 assessed as reduction in RNAIII effector, expression at 16 uM by qPCR analysis relative to control; format: functional; how it was run: as §2
[7] = Toxicity in BALB/c mouse model of skin abscess infected with methicillin-resistant Staphylococcus aureus ATCC 33591 assessed as increase in AST levels at 1.5 to 3 mg/kg injected into shaved area of skin once daily for 4 days; format: organism-based; settings: in vivo, other, 96 h
How it was run: (§3)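 Infected BALB/c mice (n=5/group) dosed 1.5 or 3 mg/kg into the infected skin once daily for 4 days; blood collected on day 4 and day 14, centrifuged 3,500 rpm 15 min, serum biochemistry analysed.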

[8] = Toxicity in BALB/c mouse model of skin abscess infected with methicillin-resistant Staphylococcus aureus ATCC 33591 assessed as effect on creatinine levels at 1.5 to 3 mg/kg injected into shaved area of skin once daily for 4 days; format: organism-based; settings: in vivo, other, 96 h; how it was run: as §3
[9] = biological target: T1, ATP-dependent Clp protease proteolytic subunit (Staphylococcus aureus (strain NCTC 8325)); test: Inhibition of N-terminal His6-sumo-tagged full length Staphylococcus aureus ClpP expressed in Escherichia coli […] assessed as enzyme activity recovery level at 20-fold molar excess pre-incubated for 10 mins before Suc-LY-AMC addition and measured after 1 hr followed by dialysis up to 72 hrs by fluorescence based assay relative to control; design: scale not given: the % may be the effect or the level left
How it was run: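 ClpP (1 μM, 100 mM Hepes pH 7.0, 100 mM NaCl) incubated 1 h at RT with 20-fold molar excess inhibitor or DMSO. Dialyzed at 4 °C, buffer changed after 6 h and then every 24 h. Aliquots assayed for peptidase activity with Suc-LY-AMC. Thrice, single sample.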

[10] = test system: Staphylococcus aureus; test: as §1, with “reduction in severe alveolar destruction” for “effect on bacterial recovery levels”, “dose by hematoxylin and eosin staining based optical microscopy” for “dose”; format: functional, organism-based
How it was run: (§4)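 Same MRSA ATCC 33591 skin-abscess model in female BALB/c mice (n=5/group), 40 µL compound at 1.5 or 3 mg/kg injected into the infected shaved skin once daily for 4 days. On day 4 infected skin and heart, liver, spleen, lung, kidney fixed in 4% paraformaldehyde, embedded, sectioned, H&E stained and examined by microscopy; PBS-treated uninfected and vehicle controls.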

[11] = Toxicity in BALB/c mouse model of skin abscess infected with methicillin-resistant Staphylococcus aureus ATCC 33591 assessed as effect on uric acid levels at 1.5 to 3 mg/kg injected into shaved area of skin once daily for 4 days; format: organism-based; settings: in vivo, other, 96 h; how it was run: as §3
[12] = biological target: Coagulation factor X (Homo sapiens) (UniProt P00742); test: Inhibition of human F10a up to 100 uM pre-incubated for 10 mins before Pefachrome Fxa addition and measured after […] based assay
[13] = Toxicity in BALB/c mouse model of skin abscess infected with methicillin-resistant Staphylococcus aureus ATCC 33591 assessed as effect on alanine transaminase levels at 1.5 to 3 mg/kg injected into shaved area of skin once daily for 4 days; format: organism-based; settings: in vivo, other, 96 h; how it was run: as §3
[14] = biological target: T2, ATP-dependent Clp protease proteolytic subunit (Staphylococcus aureus (strain NCTC 8325), UniProt Q2G036); test: Binding affinity to N-terminal His6-sumo-tagged full length Staphylococcus aureus ClpP expressed in Escherichia coli […] assessed as shifting of melting peak of SaClpP by differential scanning calorimetry analysis
T2 sequence (Q2G036 whole entry): T1 sequence (whole entry)
How it was run: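 DSC: 0.5 mg/mL (25 µM) SaClpP with 100 µM compound or two-fold dilution series, RT; scanned 30-90 °C at 1 °C/min, buffer-buffer scan subtracted; Tm from thermogram peak maximum; single run.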

[15] = test system: Staphylococcus aureus; test: as §1, with “reduction in interstitium thickening” for “effect on bacterial recovery levels”, “dose by hematoxylin and eosin staining based optical microscopy” for “dose”; format: functional, organism-based; how it was run: as §4
[16] = test system: Staphylococcus aureus; test: Inhibition of virulence-related genes expression in methicillin-resistant Staphylococcus aureus ATCC 33591 assessed as reduction in hla expression at 4 to 16 uM by qPCR analysis relative to control; format: functional, organism-based; how it was run: as §2

Coagulation factor X (Homo sapiens), sequence (P00742 41-179 limits assumed): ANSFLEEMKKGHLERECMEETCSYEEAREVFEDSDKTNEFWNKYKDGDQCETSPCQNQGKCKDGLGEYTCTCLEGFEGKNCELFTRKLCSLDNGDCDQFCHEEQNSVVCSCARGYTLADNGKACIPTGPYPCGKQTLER
Coagulation factor X (Homo sapiens), sequence (P00742 235-488 limits assumed): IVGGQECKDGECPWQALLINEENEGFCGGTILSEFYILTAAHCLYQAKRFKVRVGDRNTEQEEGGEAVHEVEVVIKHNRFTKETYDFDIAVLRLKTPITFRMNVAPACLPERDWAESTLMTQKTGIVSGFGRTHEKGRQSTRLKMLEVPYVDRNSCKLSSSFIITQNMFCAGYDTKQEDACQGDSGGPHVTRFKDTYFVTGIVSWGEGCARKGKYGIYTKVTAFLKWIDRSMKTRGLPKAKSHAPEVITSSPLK

CC(C)C[C@H](NC(=O)[C@H](Cc1c[nH]c2ccccc12)NC(=O)c1cc(Cl)ccc1Cl)B(O)O
Activity [1]: Active | inhibition [2]: inactive | IC50 [3]: 3000 to 25000 nM | Ratio IC50 [4]: 30 | inhibition [5]: Active | fold change (FC) [6]: >10 | Activity [7]: Toxic | Activity [8]: Non-Toxic | Activity [9]: 100% | Activity [10]: Active | Activity [11]: Non-Toxic | inhibition [12]: inactive | Activity [13]: Non-Toxic | EC50 [14]: 1270 nM | Activity [15]: Active | inhibition [16]: Active
